ABHD4 inh = inhibitors of mouse ABHD4; Q8VD66; purified mABHD4, FP-Rh probe fluorescence polarization; hit rate 0.54% among 370,000; inhibition, % at 8.92 µM;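 active = inhibition exceeding the mean over every tested compound plus 3 SD, cut at about 30% in these data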;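 note: 0% = plate median of compound wells and 100% = S159A mutant with DMSO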
Target sequence (Q8VD66 whole entry, looked up): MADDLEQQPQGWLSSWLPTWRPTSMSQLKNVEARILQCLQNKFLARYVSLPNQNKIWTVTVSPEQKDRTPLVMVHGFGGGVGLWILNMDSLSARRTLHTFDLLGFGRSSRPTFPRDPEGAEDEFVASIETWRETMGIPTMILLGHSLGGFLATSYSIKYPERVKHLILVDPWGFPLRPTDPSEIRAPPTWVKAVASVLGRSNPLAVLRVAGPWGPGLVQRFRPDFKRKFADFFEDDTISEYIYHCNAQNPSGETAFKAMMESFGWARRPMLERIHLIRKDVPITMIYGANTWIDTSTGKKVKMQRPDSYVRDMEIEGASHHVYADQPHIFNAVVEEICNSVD
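Material: mouse ABHD4 enzyme, wild type; Benchmarks: S159A mutant high control, sample median low control; Buffer or medium: HEPES pH 7.0, NaCl, Pluronic buffer; Signal: fluorescence polarization; Read-out: percent inhibition of probe binding, normalized to plate controls; Timing: pre-incubation 45 min, probe exposure 60 min, at 25 °C; Dosing: 8.92 µM, single dose.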
TCR-CD3 inh = inhibitors of human TCR-CD3 interaction; TAMRA-labeled TCR probe fluorescence, biochemical; inhibition, % at 9.4 µM; hit rate 0.37% among 360,000;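 note: recombinant mutant TCR 2C K166C tagged with TAMRA read by polarization; 0% = receptor in buffer alone and 100% = receptor with positive control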
PRMT1 FP inh = inhibitors of human PRMT1; AID 652257; Q99873; inhibition, % at 2.79 µM; hit rate 1.3% among 370,000; recombinant PRMT1, activity-based probe fluorescence polarization;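 active = inhibition above about 21% made by adding two undisclosed values, limit read from the data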
Target sequence (Q99873 whole entry, looked up): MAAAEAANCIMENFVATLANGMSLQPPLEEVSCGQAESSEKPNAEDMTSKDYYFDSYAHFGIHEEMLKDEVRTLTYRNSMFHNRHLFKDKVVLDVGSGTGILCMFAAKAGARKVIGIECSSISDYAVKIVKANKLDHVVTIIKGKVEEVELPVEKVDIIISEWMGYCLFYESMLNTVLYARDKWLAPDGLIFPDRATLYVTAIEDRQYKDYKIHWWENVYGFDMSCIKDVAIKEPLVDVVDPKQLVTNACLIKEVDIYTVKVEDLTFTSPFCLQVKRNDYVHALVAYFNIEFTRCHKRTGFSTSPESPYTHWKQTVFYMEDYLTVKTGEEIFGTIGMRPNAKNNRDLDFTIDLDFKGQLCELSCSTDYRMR
HTRA1 inh = HTRA1 (human) protease inhibition. Q92743. recombinant HTRA1, FP-rhodamine activity-based probe, fluorescence polarization. inhibition, % at 5.96 µM. hit rate 0.5% among 340,000; in the data active = inhibition above about 36%;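 note: 0% = enzyme with DMSO and 100% = wells lacking enzyme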
SIAE primary = human SIAE inhibition, primary screen | SIAE FP-Rh probe binding, fluorescence polarization | inhibition, % at 9.66 µM | hit rate 0.69% among 370,000 | AID 1053197;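 active = inhibition above a cutoff: mean of compounds within the control limits plus 3 SD of those, cut at about 17% in these data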;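 note: 0% = plate median of compound wells and 100% = probe without SIAE protein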
HTRA1 inh conf = HTRA1 (human) inhibition, confirmation; shares compounds with HTRA1 inh; recombinant HTRA1, FP-rhodamine activity-based probe, fluorescence polarization; inhibition, % at 5.96 µM; hit rate 66% among 1,600; AID 540248;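 active = mean inhibition over three repeats above a set limit taken from the earlier primary screen, cut at about 37% in these data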;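 note: 0% = HTRA1 with DMSO and 100% = wells lacking HTRA1; inhibitors block probe binding so polarization drops and inhibition rises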
BSA TAMRA ctr = BSA probe counter-screen for TCR-CD3 inhibitors; shares compounds with TCR-CD3 inh; TAMRA-labeled BSA probe fluorescence counterscreen; inhibition, % at 9.4 µM; hit rate 10% among 1,200; AID 652035; in the data active = inhibition above about 23%;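 note: 0% = buffer low control and 100% = reference high control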
TCR-CD3 inh conf = TCR-CD3 interaction inhibition, confirmation; inhibition, % at 9.4 µM; TAMRA-labeled TCR probe fluorescence binding assay; shares compounds with TCR-CD3 inh; hit rate 48% among 1,200
PRMT1 confirm = confirmation of human PRMT1 inhibitors; shares compounds with PRMT1 FP inh; recombinant His-PRMT1, activity-based probe fluorescence polarization; inhibition, % at 2.79 µM; hit rate 42% among 3,300; AID 687036;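 active = mean inhibition across replicates above the hit cutoff derived for the earlier primary screen, cut at about 22% in these data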
mABHD4 conf = confirmation of mouse ABHD4 inhibitors; inhibition, % at 8.92 µM; purified mABHD4, FP-Rh probe fluorescence polarization; shares compounds with ABHD4 inh; AID 720658; hit rate 55% among 1,800;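 active = mean inhibition across replicates above the hit cutoff set in the primary screen, cut at about 30% in these data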;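 note: 0% = wild-type ABHD4 with DMSO and 100% = catalytically dead S159A mutant with DMSO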
SIAE inh conf = human SIAE inhibition, confirmation. inhibition, % at 9.66 µM. AID 1117263. shares compounds with SIAE primary. SIAE FP-Rh activity-based probe, fluorescence polarization. hit rate 13% among 2,300;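 active = mean inhibition of the replicates above the hit cutoff set in the primary screen, cut at about 17% in these data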;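 note: 0% = SIAE with DMSO and probe and 100% = probe without SIAE; inhibitors lower polarization as more probe stays unbound to SIAE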
Numbers without * were called inactive; · = no result given; + = active, no number. Compounds with a hit are over-represented: about 2.6% of the library has one in this group of screens. Cut-off read from the data, not from the text of the source, unless noted: active = inhibition above about 19%; inactive = the rest.

SMILES | ABHD4 inh | TCR-CD3 inh | PRMT1 FP inh | HTRA1 inh | SIAE primary | HTRA1 inh conf | BSA TAMRA ctr | TCR-CD3 inh conf | SIAE inh conf | others
O=C(CCn1nnc2ccccc21)N1CCN(c2ccccc2F)CC1 | 10 | · | 4 | · | -1 | · | · | · | ·
CCOC(=O)CC1=C(C#N)C(c2cccnc2)C(C(=O)OCC)=C(N)O1 (stereo not given) | 3 | 6 | 0 | -2 | -3 | · | · | · | ·
O=S1(=O)CC2c3ccccc3CN2CN1CCc1ccccc1 (stereo not given) | -1 | · | 7 | · | -3 | · | · | · | ·
Cc1ccc2sc(NNC(=O)c3cc(=O)c4ccccc4o3)nc2c1C | 41* | -10 | 10 | 70* | 25* | 132* | · | · | 33* | mABHD4 conf=59*
CCOC(=O)c1sc(N=NC2=C(O)CCCC2=O)c(C(=O)OCC)c1C | 52* | 4 | 6 | 48* | 22* | 38* | · | · | 0 | mABHD4 conf=34*
COc1ccc(C(=O)CSc2nnc(-c3ccco3)c(-c3ccco3)n2)cc1 | 19 | 16 | 27* | 37* | 19* | -4 | · | · | 7 | PRMT1 confirm=74*
Cc1ccc(-c2ccccc2NC(=O)CS(=O)CC(=O)Nc2ccc(C)c(Cl)c2)o1 (stereo not given) | 36* | 85* | 52* | 39* | 45* | 22 | 11 | 6 | 10 | mABHD4 conf=16
CCOc1ccc(NC(=O)c2sc3nc(N4CCOCC4)c4c(c3c2N)CC(C)(C)OC4)cc1 | 5 | 5 | 3 | -1 | -6 | · | · | · | ·
Cc1ccc([N+](=O)[O-])cc1-c1[nH]c(-c2ccc(O)c(O)c2)nc1-c1ccccc1 | 27 | 11 | 1 | 69* | 34* | 85* | · | · | -17
CCCCn1c(=O)[nH]c2nc3cc(N)ccc3nc2c1=O | 68* | 21* | 149* | 42* | 31* | 37* | · | · | 10 | PRMT1 confirm=143*;mABHD4 conf=44*
Cc1nc2ccc(S(=O)(=O)NCC(=O)N(C)Cc3ccccc3Cl)cc2s1 | -2 | · | 1 | · | 4 | · | · | · | ·
O=C(CSc1nnc(COc2ccccc2)n1-c1ccccc1)Nc1ccc2c(c1)OCO2 | 1 | · | 2 | · | 1 | · | · | · | ·
COc1ccccc1NS(=O)(=O)c1cc(NC(=O)c2sccc2C)ccc1N1CCOCC1 | -15 | -7 | 4 | -39 | -24 | · | · | · | ·
S=c1[nH]c2ccc(Cl)cc2s1 | 4 | 0 | 18 | -4 | 6 | · | · | · | ·
O=C(Nc1ccc(F)cc1F)C1CCN(c2nnc(-n3cccc3)s2)CC1 | -3 | · | -2 | · | -1 | · | · | · | ·
C[C@@H]1ON(C)[C@H]2C[C@H]3c4cc(N5CCCCC5)ccc4CCN3C[C@@H]12 | -2 | -1 | -2 | · | 3 | · | · | · | ·
COC(=O)CSc1nc2nc(-c3cccs3)cc(C(F)(F)F)c2c(=O)[nH]1 | 2 | 6 | 2 | 6 | -2 | · | · | · | ·
O=C1CSc2ccc(C(=O)N3CCCC(C(=O)N4CCOCC4)C3)cc2N1 (stereo not given) | 3 | · | 0 | · | 1 | · | · | · | ·
CN(C)S(=O)(=O)c1cccc(C(=O)N/N=C\c2ccnc3ccccc23)c1 | -13 | · | -5 | · | -22 | · | · | · | ·
COc1ccc(C2=CC(c3ccco3)n3ncnc3N2)cc1 (stereo not given) | · | · | · | 0 | · | · | · | · | ·
O=C1CCCC(O)=C1N=Nc1c(Cl)cc(C(F)(F)F)cc1Cl | 62* | 26* | 4 | 72* | 89* | 1 | -7 | -3 | 4 | mABHD4 conf=-3
COc1ccc2c3c(cccc13)C(=O)CC2 | 87* | 57* | 145* | 141* | 73* | 3 | 14 | 7 | 3 | PRMT1 confirm=81*;mABHD4 conf=5
Cc1cc(N)ccc1-n1c(C)ccc1C | 147* | 152* | 17 | 102* | 54* | 13 | 6 | 0 | 3
CCn1ccnc1CN1CCC(CO)(CCOc2ccccc2)CC1 | -16 | -8 | 6 | 4 | -5 | · | · | · | ·
COc1cccc2c1C(=O)c1c(O)c3c(c(O)c1C2=O)CC(O)(C(C)=O)CC3OC1CC(O)C(O)C(C)O1 (stereo not given) | 79* | 134* | + | 73* | 68* | 74* | 180* | 142* | 55*
SMILES | ABHD4 inh | TCR-CD3 inh | PRMT1 FP inh | HTRA1 inh | SIAE primary | HTRA1 inh conf | BSA TAMRA ctr | TCR-CD3 inh conf | SIAE inh conf | others
C[C@@H](N)P(=O)(O)C[C@H](Cc1ccccc1)C(=O)O | -4 | · | -11 | · | -5 | · | · | · | ·
C/C(=N\NC(=O)c1cc2ccccc2cc1O)c1ccc(C)o1 | 28 | 1 | -1 | 47* | 24* | 23 | · | · | -2
CCN1C=C(Cc2ccccc2C)C2=C(C1)C(c1ccccc1C)C(C#N)=C(N)O2 (stereo not given) | -3 | -4 | 6 | -25 | -9 | · | · | · | ·
CCn1cc(/C=C/c2cc[n+](C)cc2)c2ccccc21 | -12 | -5 | 21 | -22 | -6 | · | · | · | ·
COC(=O)[C@@H](Cc1ccc(O)cc1)NC(=O)[C@H]1O[C@@H](n2cnc3c(=O)[nH]c(N)nc32)[C@H](O)[C@@H]1O | 3 | 1 | 1 | · | 1 | · | · | · | ·
O=C1C(Cl)=C(NC(=O)c2ccccc2)C(=O)C(Cl)=C1NC(=O)c1ccccc1 | 64* | -8 | 96* | 37* | 3 | -2 | · | · | · | mABHD4 conf=71*
CCCn1cnnc1CNC(=O)[C@H]1O[C@@H](n2ccc(N)nc2=O)[C@H](O)[C@@H]1O | -3 | 0 | -1 | · | 1 | · | · | · | ·
CCOc1cccc(CNc2ccc(O)cc2)c1OCc1ccccc1Cl | 55* | 24* | 10 | 52* | 30* | 15 | -8 | -1 | 10 | mABHD4 conf=31*
FC(F)(F)C1=Nc2cccc3cccc(c23)N1 | 4 | 31* | 6 | 39* | 56* | 85* | -7 | 9 | 4
COC(=O)N[C@H]1CC=C[C@@H]1Cc1cccc(Oc2ccccc2)c1 | -1 | 0 | -5 | · | -2 | · | · | · | ·
CCOC(=O)Cn1cc(CN2C(C(=O)OC)CN(Cc3ccc(F)cc3)CCS2(=O)=O)nn1 (stereo not given) | -2 | · | 2 | · | 0 | · | · | · | ·
CN=c1scc(C)n1/N=C/c1ccc(O)c(O)c1O | 41* | 53* | 26* | 39* | 19* | 60* | -16 | 65* | 0 | mABHD4 conf=24
Cn1cccc1/C=N/NC(=O)c1cc2ccccc2cc1O | 13 | -2 | -4 | 40* | 17* | 29 | · | · | 1
C/C(CC(=O)N1CCN(C=O)CC1)=N\NC(=O)c1cc2ccccc2cc1O | 40* | 13 | 2 | 39* | 20* | 37* | · | · | 3 | mABHD4 conf=35*
Cc1c(Br)c(O)c(Br)c2sc(=O)oc12 | 67* | 25* | 80* | 47* | 29* | 1 | -8 | 5 | 10 | mABHD4 conf=66*
